{"source": "paper PMC10692362", "about": "(Acta Pharmaceutica Sinica. B, 2023)", "key": {"ERα D538G": {"target": "T1, ERα D538G (Homo sapiens, UniProt P03372, D538G)", "T1 sequence (P03372 1-595 D538G)": "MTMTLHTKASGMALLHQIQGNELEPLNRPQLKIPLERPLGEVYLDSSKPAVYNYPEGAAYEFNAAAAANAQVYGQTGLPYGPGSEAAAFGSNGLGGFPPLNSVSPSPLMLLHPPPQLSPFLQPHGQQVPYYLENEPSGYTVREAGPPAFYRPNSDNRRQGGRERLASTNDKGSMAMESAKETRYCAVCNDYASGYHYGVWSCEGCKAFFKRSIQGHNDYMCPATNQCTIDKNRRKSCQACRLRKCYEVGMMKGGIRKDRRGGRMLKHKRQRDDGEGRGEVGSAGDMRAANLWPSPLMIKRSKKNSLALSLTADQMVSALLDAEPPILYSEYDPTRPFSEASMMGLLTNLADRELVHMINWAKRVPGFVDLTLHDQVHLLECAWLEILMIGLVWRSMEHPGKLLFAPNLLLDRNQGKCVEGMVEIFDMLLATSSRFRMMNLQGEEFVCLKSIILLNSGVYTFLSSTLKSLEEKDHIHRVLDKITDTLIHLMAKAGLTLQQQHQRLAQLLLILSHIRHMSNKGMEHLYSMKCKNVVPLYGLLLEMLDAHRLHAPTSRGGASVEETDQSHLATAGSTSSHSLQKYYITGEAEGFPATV", "assay": "Immunoblot analysis of ERα degradation in T-47D^D538G cells", "assay_type": "cell-based", "settings": "5 μmol/L over 12 h"}, "T-47D cells": {"tested_on": "T-47D cells", "assay": "Cell viability assay", "assay_type": "cell-based, human", "settings": "Homo sapiens, T47D, 72 h, read-out: T-47D IC50"}, "T-47D^Y537S cells": {"tested_on": "T-47D^Y537S cells", "assay": "Cell viability assay", "assay_type": "cell-based, human", "settings": "Homo sapiens, 72 h, read-out: T-47D^Y537S IC50"}, "ERβ": {"target": "ERβ (Homo sapiens, UniProt Q92731)", "sequence (Q92731 whole entry)": "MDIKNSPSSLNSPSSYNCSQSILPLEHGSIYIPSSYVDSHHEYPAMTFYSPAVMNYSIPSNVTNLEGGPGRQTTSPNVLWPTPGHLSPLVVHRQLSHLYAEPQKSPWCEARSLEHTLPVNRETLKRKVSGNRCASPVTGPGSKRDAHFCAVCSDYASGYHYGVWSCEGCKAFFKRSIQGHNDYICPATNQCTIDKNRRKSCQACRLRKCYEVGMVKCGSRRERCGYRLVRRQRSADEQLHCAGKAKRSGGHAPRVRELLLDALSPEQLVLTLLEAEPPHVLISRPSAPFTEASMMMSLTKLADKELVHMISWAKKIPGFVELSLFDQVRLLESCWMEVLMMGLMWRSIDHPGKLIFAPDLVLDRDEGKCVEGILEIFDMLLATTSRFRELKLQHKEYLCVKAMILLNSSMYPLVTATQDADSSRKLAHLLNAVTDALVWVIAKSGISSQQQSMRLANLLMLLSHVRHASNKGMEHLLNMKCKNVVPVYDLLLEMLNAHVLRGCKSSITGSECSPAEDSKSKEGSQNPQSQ", "assay_type": "cell-based", "settings": "5 μmol/L, HEK-293T cells", "in_short": "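Transfected HEK-293T cells treated with test compound; ERβ protein assessed by immunoblot. Lysates prepared with RIPA buffer, resolved by SDS-PAGE and transferred to PVDF. Membranes blocked in 5% skim milk and developed by ECL, with β-actin as loading control.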"}, "[1]": {"target": "T2, ERα Y537S and C381S–C417S–Y537S proteins (Homo sapiens, UniProt P03372, Y537S)", "T2 sequence (P03372 305-554 Y537S)": "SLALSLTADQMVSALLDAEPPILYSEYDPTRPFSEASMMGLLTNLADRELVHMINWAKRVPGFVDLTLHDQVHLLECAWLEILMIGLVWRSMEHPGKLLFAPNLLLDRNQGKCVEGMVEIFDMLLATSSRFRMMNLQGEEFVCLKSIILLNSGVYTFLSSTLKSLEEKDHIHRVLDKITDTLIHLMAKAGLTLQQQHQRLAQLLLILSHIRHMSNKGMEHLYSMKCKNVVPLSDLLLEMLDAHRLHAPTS", "assay": "Intact mass spectrometry to assess covalency", "assay_type": "binding", "settings": "20 μmol/L compound : 1 μmol/L protein, 4 °C overnight"}, "human ERα LBD": {"target": "T3, human ERα LBD (Homo sapiens, UniProt P03372)", "T3 sequence (P03372 311-547 limits assumed)": "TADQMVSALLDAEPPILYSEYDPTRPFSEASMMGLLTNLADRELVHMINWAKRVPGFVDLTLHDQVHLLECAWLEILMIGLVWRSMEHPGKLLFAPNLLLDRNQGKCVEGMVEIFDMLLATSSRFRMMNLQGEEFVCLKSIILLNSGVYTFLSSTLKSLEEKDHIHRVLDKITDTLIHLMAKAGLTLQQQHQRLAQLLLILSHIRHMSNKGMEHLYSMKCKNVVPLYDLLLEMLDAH", "assay": "Competitive fluorescence polarization binding assay, ERα"}, "ERα C530S mutant": {"target": "T4, ERα C530S mutant (Homo sapiens, UniProt P03372, C530S)", "T4 sequence (P03372 1-595 C530S)": "T1 sequence (P03372 1-595 D538G) with C530S, G538D", "assay": "Transcriptional activity", "assay_type": "cell-based"}, "ERα Y537S": {"target": "T5, ERα Y537S (Homo sapiens, UniProt P03372, Y537S)", "T5 sequence (P03372 1-595 Y537S)": "T1 sequence (P03372 1-595 D538G) with Y537S, G538D", "assay": "Immunoblot analysis of ERα degradation in T-47D^Y537S cells", "assay_type": "cell-based", "settings": "5 μmol/L over 12 h"}, "human ERβ LBD": {"target": "human ERβ LBD (Homo sapiens, UniProt Q92731)", "sequence (Q92731 264-498 limits assumed)": "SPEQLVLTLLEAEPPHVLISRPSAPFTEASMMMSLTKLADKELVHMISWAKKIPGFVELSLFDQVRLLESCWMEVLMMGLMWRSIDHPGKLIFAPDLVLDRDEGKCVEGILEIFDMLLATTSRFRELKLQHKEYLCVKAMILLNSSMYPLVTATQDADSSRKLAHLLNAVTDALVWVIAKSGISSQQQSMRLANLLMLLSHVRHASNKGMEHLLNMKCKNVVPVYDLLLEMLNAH", "assay": "Competitive fluorescence polarization binding assay, ERβ"}, "[2]": {"settings": "IC50 estradiol/IC50 compound × 100, estradiol = 100%"}}, "note": "Residue numbers refer to the chain shown, from its start. Values joined by “and” are separate entries in the source; they are usually repeats but may differ in a detail not shown here. Equal values may be shown once."}
{"smiles": "CC(C)=CC(=O)Nc1ccc(C2=C(c3ccc(O)cc3)C3OC2CC3S(=O)(=O)N(CC(F)(F)F)c2ccc(O)cc2)cc1", "note": "(stereo not drawn) [Compound 29c, N-(4-(3-(4-Hydroxyphenyl)-5-(N-(4-hydroxyphenyl)-N-(2,2,2-trifluoroethyl)sulfamoyl)-7-oxabicyclo[2.2.1]hept-2-en-2-yl)phenyl)-3-methylbut-2-enamide]", "values": [{"measurement": "ERα degradation time course, T-47D^D538G", "setting": "ERα D538G", "result": "completely degraded"}, {"measurement": "IC50", "setting": "T-47D cells", "result": "870 ± 150", "unit": "nM"}, {"measurement": "IC50", "setting": "T-47D^Y537S cells", "result": "880 ± 150", "unit": "nM"}, {"measurement": "ERβ degradation (immunoblot)", "setting": "ERβ", "result": "no degradation capacity for ERβ"}, {"measurement": "Covalent adduct with ERα (intact MS)", "setting": "[1]", "result": "specifically and covalently bound to residue C530"}, {"measurement": "Ki", "setting": "human ERα LBD", "result": 0.09, "unit": "nM"}, {"measurement": "RBA ERα", "setting": "human ERα LBD; [2]", "result": "30.44% and 30.44 ± 1.13%"}, {"measurement": "α/β ratio", "setting": "human ERα LBD; ratio of RBA ERα to RBA ERβ", "result": 49.90}, {"measurement": "IC50", "setting": "ERα C530S mutant", "result": 290, "unit": "nM"}, {"measurement": "Agonist mode ERα C530S Eff (%E2)", "setting": "ERα C530S mutant; ERα C530S mutant, HEK-293T", "result": "2 ± 1", "unit": "%E2"}, {"measurement": "Antagonist mode ERα C530S Eff (%E2)", "setting": "ERα C530S mutant; ERα C530S mutant, HEK-293T", "result": "33 ± 2", "unit": "%E2"}, {"measurement": "Effect of C530S mutation on antagonistic activity", "setting": "ERα C530S mutant; HEK-293T^C530S cells, compared with wild type", "result": "decreased"}, {"measurement": "ERα degradation time course, T-47D^Y537S", "setting": "ERα Y537S", "result": "completely degraded"}, {"measurement": "Ki", "setting": "human ERβ LBD", "result": 10.9, "unit": "nM"}, {"measurement": "RBA ERβ", "setting": "human ERβ LBD; [2]", "result": "0.61 ± 0.11", "unit": "%"}]}
